Source: PubChem
S1P1 ag-PAM = activates or potentiates agonism at human S1P1 receptor; AID 449; 56,000 tested, 0.57% active; activation, % at 9.5 µM; S1P1 CRE-bla cells, forskolin, beta-lactamase FRET, potentiator mode; S1P1 agonist co-added at EC20, 2 nM; 100% = saturating reference agonist, 0% = basal;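 active = activation above a cutoff set at the mean activation of all tested compounds plus 3 SD, cut at about 54% in these data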;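 also: forskolin at 4 µM as EC80 and the EC20 agonist is SEW2871; 100% = SEW2871 at its EC100 plus forskolin at EC80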
Target sequence (P21453 whole entry, looked up): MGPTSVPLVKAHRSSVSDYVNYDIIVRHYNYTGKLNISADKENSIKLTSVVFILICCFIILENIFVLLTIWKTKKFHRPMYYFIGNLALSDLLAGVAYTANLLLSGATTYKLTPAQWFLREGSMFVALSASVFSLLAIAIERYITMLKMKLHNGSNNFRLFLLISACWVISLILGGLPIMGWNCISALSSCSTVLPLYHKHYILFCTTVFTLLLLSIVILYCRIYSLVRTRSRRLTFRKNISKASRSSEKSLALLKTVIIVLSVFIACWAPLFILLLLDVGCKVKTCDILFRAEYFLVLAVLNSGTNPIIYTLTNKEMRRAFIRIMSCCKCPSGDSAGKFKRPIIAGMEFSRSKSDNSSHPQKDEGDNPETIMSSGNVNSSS
HTR1A agonist = agonists of human 5-HT1a serotonin receptor | P08908 | CHO 5-HT1a Ga15 NFAT-bla reporter, FRET ratio; 0% basal, 100% maximal reference agonist | activation, % at 10 µM | 65,000 tested, 0.56% active;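 active = activation above the screen-wide mean activation plus 3 SD, cut at about 19% in these data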;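 also: 0% = DMSO wells and 100% = 5-CT at EC100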
S1P3 agonist = activates the human S1P3 receptor. Q99500. S1P3 NFAT-BLA reporter cells, agonism, FRET ratio; relative to 1 µM S1P, basal subtracted. activation, % at 4.5 µM. 60,000 tested, 0.1% active. AID 373;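 active = activation above the screen-wide mean plus 3 SD, cut at about 4.5% in these data, passing the limit was not always enough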
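material = human S1P3 NFAT-BLA reporter CHO cells | schedule = 4 h compound at 37 °C, 2 h substrate at RT | measured by = fluorescent BLA substrate, ex 405 nm, em 460/535 nm ratio | controls = 1 µM S1P reference | replication = primary once, confirmation triplicate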
HTR1E agonist = agonists of human 5-HT1E serotonin receptor; AID 574; P28566; CHO 5-HT1E Ga15 NFAT-bla reporter, FRET; 0% DMSO wells, 100% control agonist wells; activation, % at 6 µM; 65,000 tested, 0.69% active;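 active = activation above a set limit, the screen-wide mean activation plus 3 SD, cut at about 8.5% in these data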;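 also: 100% = positive control agonist at 1 µM giving full maximal response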
5-HT1A blocker = 5-HT1a (human) receptor antagonism | P08908 | CHO 5-HT1a Ga15 NFAT-bla reporter, antagonist mode | inhibition, % at 10 µM | 62,000 tested, 0.68% active | AID 612;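 active = inhibition above the mean of all tested compounds plus 3 SD, cut at about 43% in these data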;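 also: receptor stimulated by 5-CT agonist at 100 nM near EC80; beta-lactamase reporter measured by ratiometric fluorescence of a cleavable substrate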
HTR1E antagonist = blocks the human 5-HT1E serotonin receptor. CHO 5-HT1E Ga15 NFAT-bla reporter, FRET, antagonist. 65,000 tested, 0.99% active. inhibition, % at 6 µM;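 active = inhibition above a set limit, the mean inhibition across every tested compound plus 3 SD, cut at about 29% in these data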;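 also: signal is the 460 over 535 nm emission ratio of beta-lactamase substrate; 0% = agonist plus DMSO wells and 100% = wells without agonist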
Starred values were filed as active, the others as inactive; · = no result shown. In the library only some 2.9% were active in any assay of this set; here they are far more common.

SMILES	S1P1 ag-PAM	HTR1A agonist	S1P3 agonist	HTR1E agonist	5-HT1A blocker	HTR1E antagonist
c1ccc2c3c([nH]c2c1)CNCC3	-3	0	-3	0	·	-10
CCN1CCN(Cc2ccc(C)cc2C)CC1	-27	-1	-2	4	-7	-3
CCCCOCCCn1c(N)c(C(=O)OC(C)COC)c2nc3ccccc3nc21 (configuration not stated)	-4	5	-2	10*	·	14
CCCNc1oc(-c2cccc3ccccc23)nc1C#N	-26	58*	2	6	-13	8
CCOc1cccc(C2NCc3ccccc3-n3cccc32)c1O (configuration not stated)	9	0	0	15*	1	-4
Cc1cc(OC(=O)c2ccco2)c2c3c(c(=O)oc2c1)CCC3	-8	-1	-1	0	-6	32*
CCC(=NCCCN(CC)CC)c1c(O)n(-c2ccccc2)c(=O)[nH]c1=O	-14	-5	-1	0	-7	1
CCC(C)NC(=O)c1c(N)n(CC2CCCO2)c2nc3ccccc3nc12 (configuration not stated)	-83	26*	2	8	-7	0
CCOc1cc(C2NCc3ccccc3-n3cccc32)ccc1O (configuration not stated)	67	0	0	0	20	-10
Cn1ncnc2c(=O)n(C)c(=O)nc1-2	130*	7	-2	4	85*	101*
O=C(O)Cn1cc(C(=O)c2ccccc2)c2ccccc21	-6	-2	0	0	-4	-3
Cc1ccc(CN2CCN(C)CC2)c(C)c1	-4	-3	-1	9.8*	-16	-1
COc1ccc(C(=O)C(C)(C)NO)cc1	-8	-1	2	8.8*	-3	11
CCC(=NCc1ccc2c(c1)OCO2)c1c(O)n(C2CCCCC2)c(=O)[nH]c1=O	90	0	-1	0	1	17
C=CCOC(=O)COc1cc(C)cc2oc(=O)c3c(c12)CCC3	-14	-1	-1	0	2	-3
Cc1cccc(N2CCc3c2nc2ccccc2c3N)c1	1	-4	-2	0	16	-1
CCCCCCn1c(=O)c(C(=O)Nc2c(C)n(C)n(-c3ccccc3)c2=O)c(O)c2ccccc21	-8	84*	0	0	-20	-4
CC(=NCc1ccc(F)cc1)c1c(O)n(C)c(=O)n(C)c1=O	27	0	-2	-1	26	27
CCCCCn1c(=O)c(C(=O)Nc2ccncc2)c(O)c2ccccc21	-4	0	1	-1	-12	2
CN(C)CCOC(=O)c1cn(Cc2ccccc2)c2ccccc12	1	2	-3	59*	·	16
CC(=O)N1CC(=O)Nc2ccc(Cl)cc2C1c1ccc(F)cc1 (configuration not stated)	-7	1	0	0	4	-13
COc1ccc2c(c1OC)C(=O)OC2c1c(O)n(C2CCCCC2)c(=O)[nH]c1=O (configuration not stated)	10	-4	-1	0	·	-17
CCC(C)NC(=O)c1c(N)n(Cc2ccc3c(c2)OCO3)c2nc3ccccc3nc12 (configuration not stated)	-460	122*	31*	30*	-172	-39
NCCc1c[nH]c2ccc(F)cc12	-30	43*	0	82*	3	-6
CNCCc1c[nH]c2ccccc12	16	28*	-2	104*	·	-17
SMILES	S1P1 ag-PAM	HTR1A agonist	S1P3 agonist	HTR1E agonist	5-HT1A blocker	HTR1E antagonist
CN(C)C1=NC(N(C)C)=NP(N(C)C)(N(C)C)=N1	2	-2	-1	1	6	8
Cn1c(O)c(C=NCCN2CCN(C(=O)c3ccccc3)CC2)c(=O)n(C)c1=O	-2	-3	-1	1	-11	-4
C1=C(c2c[nH]c3ccccc23)CCNC1	8	5	0	92*	16	-13
COc1ccc(CCNC(=O)c2c(N)n(CCN3CCOCC3)c3nc4ccccc4nc23)cc1	-40	11	2	5	-34	-2
CN(C)P(=NC(=S)c1cccn1C)(N(C)C)N(C)C	·	-1	·	2	0	-2
CCCC(C)(COC(N)=O)COC(=O)NC(C)C (configuration not stated)	4	2	-4	0	·	-10
CC(C)CCNC(=O)c1c(N)n(CC2CCCO2)c2nc3ccccc3nc12 (configuration not stated)	·	35*	·	9.7*	-18	-2
CC(C)N1CC=C(c2c[nH]c3ccccc23)CC1	-5	23*	-1	46*	14	-1
O/N=C1/C(=C\c2ccccc2)N2CCC1CC2	-12	-3	0	0	4	9
Nc1c(C(=O)NCCc2ccccc2)c2nc3ccccc3nc2n1CCN1CCOCC1	-116	16	7.7*	3	-33	-3
Cn1c(O)c(C=NCCOc2ccc(Cl)cc2)c(=O)n(C)c1=O	-38	0	-1	1	-19	30*
